Experimental data reported in ChEMBL document CHEMBL1123203, “Metal complexes of mitomycins” (1986).

Columns and labels:
P388 [1] = test: (§1) Activity against P-388 murine leukemia cells expressed as average weight change at a dose of 25.6 mg/kg per inj.; format: functional, Mus musculus
P388 [2] = test: (§2) Activity against P-388 murine leukemia cells expressed as average weight change at a dose of 12.8 mg/kg per inj.; format: functional, Mus musculus
P388 [3] = test: Activity against P-388 murine leukemia cells expressed as median survival time (MST treated/MST control) at a dose of 4.8 mg/kg per inj.; format: functional, Mus musculus
Summary of the method: (§3)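 P-388 leukemia in vivo: 10^6 ascites cells implanted ip into female CDF1 mice. Six mice per mitosane dose, 10 saline-injected controls, and a concurrent mitomycin C group of six mice per dose. Median survival time recorded; %T/C = MST treated/MST control × 100. 30-day survivors counted. Minimum effective dose set at %T/C 125.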

P388 [4] = test: Activity against P-388 murine leukemia cells expressed as median survival time (MST treated/MST control) at a dose of 12.8 mg/kg per inj.; format: functional, Mus musculus; summary of the method: as §3
P388 [5] = test: Activity against P-388 murine leukemia cells expressed as median survival time (MST treated/MST control) at a dose of 25.6 mg/kg per inj.; format: functional, Mus musculus; summary of the method: as §3
P388 [6] = test: Activity against P-388 murine leukemia cells expressed as average weight change at a dose of 1.6 mg/kg per inj.; format: functional, Mus musculus
P388 [7] = test: Activity against P-388 murine leukemia cells expressed as median survival time (MST treated/MST control) at a dose of 3.2 mg/kg per inj.; format: functional, Mus musculus; summary of the method: as §3
P388 [8] = test: Activity against P-388 murine leukemia cells expressed as median survival time (MST treated/MST control) at a dose of 6.4 mg/kg per inj.; format: functional, Mus musculus; summary of the method: as §3
P388 [9] = test: Activity against P-388 murine leukemia celLS at a dose of 3.2 mg/kg per inj.; format: functional, Mus musculus; summary of the method: as §3
P388 [10] = test: (§4) Activity against P-388 murine leukemia cells expressed as average weight change at a dose of 3.2 mg/kg per inj.; format: functional, Mus musculus
P388 [11] = test: Activity against P-388 murine leukemia cells expressed as median survival time (MST treated/MST control) at a dose of 1.6 mg/kg per inj.; format: functional, Mus musculus; summary of the method: as §3
P388 [12] = test: (§5) Activity against P-388 murine leukemia cells expressed as average weight change at a dose of 6.4 mg/kg per inj.; format: functional, Mus musculus
P388 [13] = test: Activity against P-388 murine leukemia cells expressed as average weight change at a dose of 0.8 mg/kg per inj.; format: functional, Mus musculus
P388 [14] = test: Activity against P-388 murine leukemia cells expressed as median survival time (MST treated/MST control) at a dose of 0.4 mg/kg per inj.; format: functional, Mus musculus; summary of the method: as §3
P388 [15] = test: Activity against P-388 murine leukemia cells expressed as median survival time (MST treated/MST control) at a dose of 0.2 mg/kg per inj.; format: functional, Mus musculus; summary of the method: as §3
P388 [16] = test: Activity against P-388 murine leukemia cells expressed as average weight change at a dose of 0.2 mg/kg per inj.; format: functional, Mus musculus
P388 [17] = test: Activity against P-388 murine leukemia cells expressed as median survival time (MST treated/MST control) at a dose of 0.8 mg/kg per inj.; format: functional, Mus musculus; summary of the method: as §3
P388 [18] = test: Activity against P-388 murine leukemia cells expressed as average weight change at a dose of 0.4 mg/kg per inj.; format: functional, Mus musculus
P388 [19] = test: Activity against P-388 murine leukemia cells at a dose of 3.2 mg/kg per inj.; format: functional, Mus musculus; summary of the method: as §3
P388 [20] = test: as §4; format: functional, organism-based; details: Mus musculus
Summary of the method: (§6)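 P-388 leukemia in vivo: 10^6 ascites cells implanted ip in female CDF1 mice. Six mice per dose level; 10 saline-injected controls. A parallel group of six mice per dose received mitomycin C in the same experiment as a reference. Tested at Bristol-Myers.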

P388 [21] = test: as §5; format: functional, organism-based; details: Mus musculus; summary of the method: as §6
P388 [22] = test: as §2; format: functional, organism-based; details: Mus musculus; summary of the method: as §6
P388 [23] = test: as §1; format: functional, organism-based; details: Mus musculus; summary of the method: as §6
P388 [24] = test: Activity against P-388 murine leukemia cells at a dose of 4.8 mg/kg per inj.; format: functional, Mus musculus; summary of the method: as §3

Compound: CO[C@@]12[C@H](COC(N)=O)C3=C(C(=O)C(C)=C(NCCN4CCNCC4)C3=O)N1C[C@@H]1N[C@@H]12.Cl.Cl.[Zn+2]
- Activity (P388 [1]): -0.6 g
- Activity (P388 [2]): 1.2 g
- T/C (P388 [3]): 213%
- MST (P388 [4]): 90
- MST (P388 [5]): 100

Compound: CO[C@@]12[C@H](COC(N)=O)C3=C(C(=O)C(C)=C(NCCc4ccccn4)C3=O)N1C[C@@H]1N[C@@H]12.Cl.Cl.[Zn+2]
- Activity (P388 [6]): 0.8 g
- MST (P388 [7]): 133
- Activity (P388 [1]): -1.3 g
- Activity (P388 [2]): -0.4 g
- MST (P388 [8]): 139
- T/C (P388 [9]): 194%
- Activity (P388 [10]): 0.1 g
- MST (P388 [11]): 122
- MST (P388 [4]): 156
- MST (P388 [5]): 161
- Activity (P388 [12]): -0.6 g

Compound: CO[C@@]12C(COC(N)=O)C3=C(C(=O)C(C)=C(NCCc4ccccn4)C3=O)N1CC1NC12 (stereo not given in full)
- Activity (P388 [13]): -0.3 g
- MST (P388 [14]): 125
- Activity (P388 [6]): -0.4 g
- MST (P388 [7]): 163
- MST (P388 [15]): 125
- Activity (P388 [1]): -2.7 g
- Activity (P388 [16]): -0.5 g
- MST (P388 [17]): 138
- Activity (P388 [2]): -1.8 g
- MST (P388 [8]): 213
- Activity (P388 [18]): -0.6 g
- Activity (P388 [10]): -0.9 g
- MST (P388 [11]): 163
- MST (P388 [4]): 256
- MST (P388 [5]): >375
- T/C (P388 [19]): 319%
- Activity (P388 [12]): -1.1 g

Compound: 2-amino-9-(2-carbamoyloxomethyl)-1-methoxy-6-methyl-5,8-dioxo-2,3,5,8-tetrahydro-1H-pyrrolo[1,2-a]indol-7-yl(dichlorocopper)ammonium; Copper chloride
- MST (P388 [7]; Mus musculus): 100
- MST (P388 [8]; Mus musculus): 100
- Activity (P388 [20]): 0.9 g
- Activity (P388 [21]): 0.8 g
- Activity (P388 [22]): 0.3 g
- Activity (P388 [23]): -3.1 g
- MST (P388 [4]; Mus musculus): 100
- T/C (P388 [19]; Mus musculus): 100%

Compound: CO[C@@]12C(COC(N)=O)C3=C(C(=O)C(C)=C(NCCN4CCNCC4)C3=O)N1CC1NC12 (stereo not given in full)
- Activity (P388 [1]): -0.6 g
- Activity (P388 [2]): 1.2 g
- MST (P388 [8]): 113
- T/C (P388 [3]): 213%
- MST (P388 [4]): 125
- MST (P388 [5]): 138
- Activity (P388 [12]): 2.1 g

Compound: COC1c2c(COC(N)=O)c3c(n2CC1N)C(=O)C(C)=C(N)C3=O.Cl (stereo not given)
- T/C (P388 [24]): >165%
- Activity (P388 [1]): 0.6 g
- Activity (P388 [2]): 0.4 g
- MST (P388 [8]): 110
- MST (P388 [4]): 115
- MST (P388 [5]): 130
- Activity (P388 [12]): 1.9 g

Compound: COC1c2c(COC(=N)[O-])c3c(n2CC1N)C(=O)C(C)=C(N)C3=O.Cl.[Zn+] (stereo not given)
- Activity (P388 [6]): 0.5 g
- MST (P388 [7]): 139
- Activity (P388 [1]): -0.7 g
- Activity (P388 [2]): 0.4 g
- MST (P388 [8]): 133
- Activity (P388 [10]): 2 g
- MST (P388 [11]): 122
- MST (P388 [4]): 144
- MST (P388 [5]): 178
- T/C (P388 [19]): 194%
- Activity (P388 [12]): 0.7 g

Compound: Platinium II Complex N7-[2-(2-Pyridyl)ethyl]mitomycin C
- Activity (P388 [1]; Mus musculus): -0.2 g
- Activity (P388 [2]; Mus musculus): 0.5 g
- T/C (P388 [3]; Mus musculus): 230%
- MST (P388 [4]; Mus musculus): 110
- MST (P388 [5]; Mus musculus): 125

Compound: 3-[6-(1,1-copperdichloro-1H,2H,3H,4H-pyrido[1,2-c]pyrimidin-9-ium-2-yl)-8a-methoxy-5-methyl-4,7-dioxo-(8aR)-1,1a,2,4,7,8,8a,8b-octahydroazireno[3',2':3,4]pyrrolo[1,2-a]indol-8-yl]methyloxocarboxamide
- av wt change (P388 [22]): 0.2 g
- av wt change (P388 [23]): -1.4 g
- MST (P388 [4]; Mus musculus): 122
- MST (P388 [5]; Mus musculus): 128
